Shown are actives, neighbours in structure and some others; about 2.6% of the full set was active somewhere.
F508del corr – correctors of CFTR F508del function in bronchial epithelial cells; actives 0.36% (n = 350,000); CFBE cells, YFP halide quenching; stimulated with forskolin plus potentiator P3; % fluorescence drop versus neutral controls; activity (quench increase), % at 7.58 µM;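 active = mean added fluorescence quench of at least 8% versus neutral control, with both replicates also reaching 8%; inconclusive = only one of the mean or replicate conditions met; inactive = mean below 8% and not both replicates reaching 8%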;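 note: cells transiently co-express mutant CFTR-F508del with the halide-sensitive YFP; corrector assay measuring rescue of mutant channel to the surface after 24 h compound exposure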
INS-1E GSIS act – GLuc luminescence reporter in INS-1E cells, primary screen for activators of glucose-dependent secretion of insulin. INS-1E GLuc reporter insulin secretion, 2-3 h. activation, % at 16.6 µM. actives 0.61% (n = 370,000);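 active = lowest replicate activation of at least 40%, so every replicate reaches that level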
DENV2 CPE – DENV2-induced cell death inhibition. DENV2-infected cells, cytopathic effect rescue, plate reader. CPE inhibition, % at 9.99 µM. actives 1.7% (n = 350,000). AID 651640; in the data active = CPE inhibition above about 20%, passing the limit was not always enough; inconclusive = no clear call, values can overlap the other calls; tested in BHK-21 cells
ERAP1 HTS inh – ERAP1 (human) enzyme inhibition; inhibition, % at 10.7 µM; recombinant ERAP1, Leu-AMC fluorescence, 60 min; actives 0.15% (n = 340,000); Q9NZ08;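 active = mean replicate inhibition of at least 30%, or all replicates individually reaching that 30% level; inactive = mean below 30% and not every replicate reaching it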
Target sequence (Q9NZ08 whole entry, looked up): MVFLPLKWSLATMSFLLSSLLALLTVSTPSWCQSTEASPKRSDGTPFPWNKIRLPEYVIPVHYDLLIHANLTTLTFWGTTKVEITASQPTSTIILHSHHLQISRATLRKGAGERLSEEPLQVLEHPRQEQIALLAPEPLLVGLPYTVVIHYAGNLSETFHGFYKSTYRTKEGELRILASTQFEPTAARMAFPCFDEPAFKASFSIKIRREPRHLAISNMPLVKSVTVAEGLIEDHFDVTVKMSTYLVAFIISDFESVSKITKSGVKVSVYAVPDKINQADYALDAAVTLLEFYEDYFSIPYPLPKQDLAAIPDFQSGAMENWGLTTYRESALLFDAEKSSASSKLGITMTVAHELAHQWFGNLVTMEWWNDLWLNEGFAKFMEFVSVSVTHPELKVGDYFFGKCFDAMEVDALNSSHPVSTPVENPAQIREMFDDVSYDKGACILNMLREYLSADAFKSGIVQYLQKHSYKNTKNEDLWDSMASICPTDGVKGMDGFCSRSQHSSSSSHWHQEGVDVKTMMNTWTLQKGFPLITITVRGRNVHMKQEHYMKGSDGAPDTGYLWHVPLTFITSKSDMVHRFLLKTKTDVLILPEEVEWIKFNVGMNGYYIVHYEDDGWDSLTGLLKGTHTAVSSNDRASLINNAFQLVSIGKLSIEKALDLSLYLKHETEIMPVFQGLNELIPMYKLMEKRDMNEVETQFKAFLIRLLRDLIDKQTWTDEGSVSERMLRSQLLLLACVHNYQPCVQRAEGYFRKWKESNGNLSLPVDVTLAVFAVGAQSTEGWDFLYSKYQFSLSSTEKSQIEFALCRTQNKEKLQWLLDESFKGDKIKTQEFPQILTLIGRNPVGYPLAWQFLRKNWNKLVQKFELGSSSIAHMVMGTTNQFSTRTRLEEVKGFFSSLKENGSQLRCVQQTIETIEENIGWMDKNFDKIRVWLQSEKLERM
E-sel inducer – induces E-selectin expression in human endothelial cells; P16581; HUVEC E-selectin immunofluorescence imaging; normalized: neutral wells 0, TNF-alpha wells 100; activation, % at 7.58 µM; actives 0.37% (n = 260,000);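 active = mean E-selectin-positive cell signal at least 10% of the positive control, reached in at least 60% of replicates, without over 20% cell loss; inconclusive = no rule given, readout overlaps actives, possibly toxicity-flagged; inactive = the rest, including those meeting only one limit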
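Test system: HUVEC; input: 3,000 HUVEC/well; measured by: immunofluorescence imaging; read-out: % PE-positive cells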
miR-122 sensor – inhibitors of miR-122 in Huh7 cells | Huh7 miR-122 Renilla luciferase sensor, 48 h; neutral wells = 0, positive control = 100 | activation (reporter increase), % at 12.5 µM | actives 0.3% (n = 340,000);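 active = mean replicate activation score at least 90 and every replicate individually at or above 90; inconclusive = only one of the two criteria met; inactive = neither criterion met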;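 note: higher luciferase means less miR-122 activity so hits act as miR-122 inhibitors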
Numbers stand for hits; . = inactive; ? = inconclusive; / = not tested or not shown; [ ] = another dose, or the depositor's remark.

SMILES	F508del corr	INS-1E GSIS act	DENV2 CPE	ERAP1 HTS inh	E-sel inducer	miR-122 sensor
CC1(C(=O)Nc2ccc3c(c2)OCCO3)CCC(=O)N1CC(F)(F)F (stereo unspecified)	.	.	.	.	.	.
CCCNC(=O)N(C)C[C@H]1N[C@@H](CO)[C@@H]1c1ccc(C2=CCCCC2)cc1	.	.	.	/	.	.
Cc1ccc(S(=O)(=O)Nc2ccc3c(c2)C(=O)N([C@H](C)CO)C[C@@H](C)[C@@H](CN(C)S(=O)(=O)c2ccc(C)cc2)O3)cc1	.	.	.	.	.	.
C[C@H](CO)N1C[C@H](C)[C@@H](CN(C)C(=O)c2ccccn2)Oc2ncc(Br)cc2C1=O	.	.	.	.	.	.
COc1cccc(-c2ccc([C@@H]3[C@@H](CO)N4C(=O)CN(C(=O)C5CCOCC5)C[C@@H]34)cc2)c1	.	.	.	.	.	/
Cc1noc(C)c1S(=O)(=O)Nc1ccc2c(c1)C(=O)N([C@@H](C)CO)C[C@H](C)[C@@H](CN(C)Cc1ccc3c(c1)OCO3)OCCCC[C@@H](C)O2	.	.	.	.	.	.
C[C@H]1CN([C@@H](C)CO)C(=O)c2cccc(NC(=O)NC3CCCCC3)c2O[C@H]1CN(C)S(=O)(=O)c1ccc(F)cc1	.	.	/	/	.	.
COc1cccc(NS(=O)(=O)c2ccc(S(=O)(=O)N3CCCC3)cc2)c1	.	.	.	.	/	.
COc1ccc2c3c([nH]c2c1)[C@H](CO)N(C(=O)Nc1ccc(F)cc1)CC31CCN(C(=O)Nc2ccc3c(c2)OCO3)CC1	.	.	61	.	.	/
CC(=O)N1CCCCN2[C@@H](CO)[C@@H](c3ccc(C#Cc4ccccc4F)cc3)[C@@H]2C1	.	.	58.9	.	.	.
COc1ccc(NC(=O)N(C)C[C@@H]2Oc3ccc(NC(=O)Cn4cnnn4)cc3CC(=O)N([C@@H](C)CO)C[C@@H]2C)cc1	.	.	.	.	/	.
CC(C)NC(=O)Nc1ccc2c(c1)C(=O)N([C@@H](C)CO)C[C@@H](C)[C@@H](CN(C)C(=O)Nc1ccccc1)OCCCC[C@@H](C)O2	.	.	.	/	/	.
CN(C)CC(=O)N1[C@H](CO)[C@H](c2ccccc2)C12CN(C(=O)c1ccccc1)C2	.	.	.	.	.	/
CC(C)Nc1nc(NC(N)=S)nc(NC(C)(C)C)n1	.	44.0	.	.	.	/
O=C(Cc1ccccn1)NCC[C@@H]1CC[C@@H](NS(=O)(=O)c2ccc(Cl)cc2)[C@@H](CO)O1	.	.	33.7	.	.	/
CCOC(=O)c1cccc(NC(=O)c2cnccn2)c1	/	/	/	/	/	.
Cc1cc(C(=O)N/N=C/c2ccc3c(c2)OCO3)c2ccccc2n1	19.4	.	.	.	.	/
O=C(c1ccccc1)N1C[C@@H]2[C@H](c3ccccc31)[C@H](CO)N2C(=O)c1cccc(F)c1	.	.	26	.	.	.
COc1ccccc1-c1ccc([C@H]2[C@@H](CO)N(C(=O)NC3CCCC3)[C@H]2C#N)cc1	.	.	.	.	.	/
C[C@@H]1CN([C@H](C)CO)S(=O)(=O)c2ccc(-c3ccccc3)cc2O[C@H]1CN(C)S(C)(=O)=O	.	.	.	.	58	.
C[C@@H]1CCCCO[C@H](CN(C)Cc2ccc(C(=O)O)cc2)[C@@H](C)CN([C@@H](C)CO)C(=O)c2cc(NS(=O)(=O)c3cccs3)ccc2O1	.	.	.	.	.	.
CCC(=O)C(C#N)(c1ccc(OC)c(OC)c1)C(C)C (stereo unspecified)	.	82	/	/	.	.
CCCc1nc2ccccc2c(C(=O)OCC(=O)NCc2ccc3c(c2)OCO3)c1CC	9.0	.	/	.	.	/
C[C@@H]1CCCCO[C@H](CN(C)C)[C@H](C)CN([C@H](C)CO)C(=O)c2cc(NC(=O)Nc3cccc4ccccc34)ccc2O1	.	.	74	.	.	.
CCC(=O)N1CCCCN2[C@H](C1)[C@@H](c1ccc(C#Cc3cccnc3)cc1)[C@@H]2CO	.	.	24	.	.	.
SMILES	F508del corr	INS-1E GSIS act	DENV2 CPE	ERAP1 HTS inh	E-sel inducer	miR-122 sensor
O=C(C[C@@H]1C[C@H]2c3cc(NC(=O)Nc4ccc(C(F)(F)F)cc4)ccc3O[C@H]2[C@@H](CO)O1)NCc1cccnc1	.	.	?	.	.	.
COc1cccc(NC(=O)N(C)C[C@@H]2Oc3ncc(C#Cc4cccnc4)cc3C(=O)N([C@@H](C)CO)C[C@@H]2C)c1	.	.	.	.	/	.
C=CCN1C(=O)c2n[nH]c(COC)c2C1c1ccc2c(c1)OCO2 (stereo unspecified)	.	.	.	.	.	/
COC(=O)C[C@H]1C[C@@H]2c3cc(NC(=O)Nc4ccc(C(F)(F)F)cc4)ccc3O[C@@H]2[C@@H](CO)O1	.	.	.	.	.	.
CCCCCCCCCCCCOC1OC(CO)C(O)C(O)C1NC(C)=O (stereo unspecified)	.	.	23	.	/	.
Cc1ccc2[nH]c(-c3ccccc3)cc(=O)c2c1	10	/	111	/	.	.
COc1ccc(CN(C)C[C@H]2OCCCC[C@@H](C)Oc3ccc(NC(=O)c4ccncc4)cc3C(=O)N([C@H](C)CO)C[C@H]2C)cc1	.	.	.	.	.	.
CCC(N=c1cc(-c2ccc(OC)c(OC)c2)oc2ccc(C)cc12)C(=O)O (stereo unspecified)	.	.	22	.	/	/
Cc1c2cc(O)c(=O)cc-2oc2cc(O)c(O)cc12	17	.	/	.	/	.
CN1C(=O)c2cc(NC(=O)Cc3cccs3)ccc2OC[C@@H]2O[C@H](CC(=O)NCC3CCCCC3)CC[C@@H]21	.	.	?	.	.	154[16.7 µM]
Cc1cccc(/C=N/NC(=O)c2cc(C)nc3ccccc23)n1	.	.	.	.	/	.
CC1=CC(C)C2(COC(c3ccc[n+](C)c3)OC2)C(C)C1 (stereo unspecified)	.	.	.	106	.	.
COc1ccc(CN(C)C[C@H]2Oc3ccc(NC(=O)Nc4ccc(C(F)(F)F)cc4)cc3CC(=O)N([C@H](C)CO)C[C@H]2C)cc1	.	.	.	.	.	.
COc1ccc(C)cc1S(=O)(=O)Nc1cccc(Cl)c1	/	/	/	/	/	.
CN1C(=O)NC(c2ccc(O)cc2)C2=C1CN(c1ccccc1)C2=O (stereo unspecified)	.	43	.	.	/	.
CCCCC1=CC2=C(c3ccco3)C(=O)C(C)(OC(=O)c3ccc(OC)cc3)C(=O)C2=CN1CC1CC1 (stereo unspecified)	.	/	.	.	.	.
CC(C)[C@@H]1C(=O)N[C@@H](c2ccccc2)CC=CC[C@H](C)Oc2ccccc2C(=O)N1C (mixture of isomers)	/	.	/	/	/	/
COc1ccc2nc3n(c(=O)c2c1)-c1cc2ccccc2cc1C(=O)NC3Cc1ccc(O)cc1 (stereo unspecified)	.	.	.	.	.	.
COCC(=O)N1C[C@@H](C)[C@H](OC)CN(C)C(=O)c2ccc(NC(=O)Nc3ccccc3)cc2OC[C@@H]1C	.	.	.	.	.	/
C[C@H]1CN([C@@H](C)CO)C(=O)Cc2cc(NC(=O)CCCCCC(=O)Nc3ccccc3N)ccc2O[C@@H]1CN(C)C(=O)Nc1ccc2c(c1)OCO2	.	.	.	.	.	.
COc1cc(/C=C2\SC(=S)N(NC(=O)c3ccncc3)C2=O)ccc1O	13	.	.	/	.	/

From PubChem
